# mABHD4 FP – ABHD4 inhibitors, primary screen, biochemical, fluorescence polarization, mouse | inhibition, % at 8.92 µM | purified mABHD4, FP-Rh probe fluorescence polarization | hit rate 0.54% among 370,000 | (Lyso)-N-acylphosphatidylethanolamine lipase (Mus musculus), Q8VD66;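 active = inhibition exceeding the mean over every tested compound plus 3 SD, cut at about 30% in these data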
# Target sequence (Q8VD66 whole entry, looked up): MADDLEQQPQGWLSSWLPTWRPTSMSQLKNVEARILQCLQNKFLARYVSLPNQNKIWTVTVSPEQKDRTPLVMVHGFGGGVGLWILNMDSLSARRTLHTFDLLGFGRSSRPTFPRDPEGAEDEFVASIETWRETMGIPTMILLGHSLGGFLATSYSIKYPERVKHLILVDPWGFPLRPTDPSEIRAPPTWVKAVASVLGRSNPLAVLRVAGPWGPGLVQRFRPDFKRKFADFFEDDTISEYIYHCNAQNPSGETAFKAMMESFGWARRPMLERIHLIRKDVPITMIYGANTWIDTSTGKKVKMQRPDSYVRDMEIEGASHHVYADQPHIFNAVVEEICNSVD
#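 Assay system: Wild-type mouse ABHD4 protein | Medium: HEPES pH 7.0 buffer, 150 mM NaCl, 0.01% Pluronic F-127 | Incubation: Enzyme–compound pre-incubation 45 min, then probe 60 min, both 25 °C | Technique: Fluorescence polarization with parallel and perpendicular emission, 525/598 nm | Evaluation: % inhibition of FP-Rh probe binding versus controls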
# LEDGF integ inh – blockers of LEDGF/p75-dependent integrase strand transfer – biochemical, TR-FRET, high throughput, primary screen; inhibition, % at 3.7 µM; HIV-1 integrase (with human LEDGF/p75); AID 743269, 2014; hit rate 0.64% among 370,000; TR-FRET IN-LEDGF/p75 DNA integration, Eu/Cy5;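 active = inhibition above the screen-wide mean plus 3 SD, cut at about 13% in these data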;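 also: signal is the Cy5 over europium emission ratio at 671 and 618 nm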
# rCAG binder – binders of r(CAG) RNA repeats, primary screen, biochemical, fluorescence. r(CAG) RNA repeat, TO-PRO-1 dye displacement fluorescence. inhibition, % at 3 µM. hit rate 1.3% among 370,000;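 active = inhibition above the plate cutoff, the mean of all test compounds on that plate plus 3 SD, cut at about 35% in these data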;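 also: higher means more dye released from RNA so lower well fluorescence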
# DAGLB inh – DAGLB lipase inhibitors, primary screen, biochemical, fluorescence, HTS | hit rate 0.059% among 340,000 | Diacylglycerol lipase-beta (Homo sapiens), Q8NCG7 | HEK293T DAGLB membrane lysate, EnzChek fluorogenic substrate | AID 504411, 2011 | inhibition, % at 5.17 µM; in the data active = inhibition above about 34%
# PRMT1 inh – PRMT1 methyltransferase inhibitors, primary screen, biochemical, fluorescence polarization. Protein arginine N-methyltransferase 1 (Homo sapiens), Q99873. recombinant PRMT1, activity-based probe fluorescence polarization. inhibition, % at 2.79 µM. hit rate 1.3% among 370,000;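 active = inhibition above about 21% made by adding two undisclosed values, limit read from the data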
# HTRA1 inh – HTRA1 serine protease inhibitors, primary screen, biochemical, fluorescence polarization, HTS. Q92743. recombinant HTRA1, FP-rhodamine activity-based probe. inhibition, % at 5.96 µM. hit rate 0.5% among 340,000. AID 504803, 2011; in the data active = inhibition above about 36%
# A number is an active result; 0 = inactive; - = not tested or not shown. This is a sample that favours compounds with a hit; in the whole collection about 3.2% have one here.
SMILES,mABHD4 FP,LEDGF integ inh,rCAG binder,DAGLB inh,PRMT1 inh,HTRA1 inh
CCOC(=O)CNC(=O)CSc1nnc(C)c(=O)[nH]1,0,0,0,0,0,0
Cc1cccc(C(=O)NN2C(=O)C3C(c4ccccc4)C=CC(c4ccccc4)C3C2=O)c1 (stereo unspecified),0,0,0,0,0,0
CN(Cc1ccccc1)C(=O)c1[nH]cnc1C(=O)Nc1ccccc1,0,0,0,0,0,0
O=C(CCCN1C(=O)/C(=C/c2cccs2)SC1=S)Nc1ccccc1O,0,0,0,0,0,0
Cc1ccccc1/C=N/n1c(COc2ccccc2)n[nH]c1=S,0,0,0,0,0,0
Cc1cccc(OCC(=O)Nc2ccc3oc(=O)ccc3c2)c1,0,0,0,0,0,0
CC(=O)c1cccc(OCC(=O)N(C)CC(=O)NCc2ccco2)c1,0,30.1,0,0,0,0
Cc1sc2nc(-c3cccnc3)[nH]c(=O)c2c1-c1ccccc1,0,0,0,0,22.8,0
O=C(Oc1ccccc1)c1ccc(NC(=O)c2ccco2)cc1,0,0,0,0,24,0
COC(=O)c1c(NC(=O)CSc2nnnn2C)sc(C)c1C,0,0,0,0,0,0
COC(=O)C1=C(C)NC(=O)/C1=C\N(C)C,0,0,0,0,24.6,0
C=CCCC(=O)Nc1nc(C)c(-c2csc(Nc3cc(Cl)ccc3OC)n2)s1,0,0,0,0,0,0
Cc1ccc(S(=O)(=O)NN2C(=O)/C(=C/c3ccc(F)cc3)SC2=S)cc1,0,0,0,0,0,0
Cc1cc(C(=O)NNC(=O)/C=C/c2ccco2)c(C)o1,0,52.8,0,0,23.4,0
CC(C)/C=C/CN1CCC(Oc2ccc(C(=O)N3CCCC3)cc2)CC1,0,0,0,0,0,0
O=C(Nc1ccc2c(c1)OCO2)NC1(C(F)(F)F)Oc2ccccc2O1,0,0,0,0,21.9,0
Cc1cc(C(=O)Nc2cc(Br)ccc2O)on1,0,0,0,0,0,0
Cc1ccc(NC(=O)CCNC(=O)c2ccccc2Cl)cc1S(=O)(=O)N1CCCCCC1,0,0,0,0,0,0
c1ccc(OCCNc2ccn3nc(-c4ccco4)cc3n2)cc1,0,0,0,-,21,-
Cc1ccc(S(=O)(=O)N(C(=O)c2ccncc2)c2ccc(OC(=O)c3ccncc3)c3ccccc23)cc1,0,0,0,0,85.7,0
O=C(CSc1nc2ccc(Nc3nc(N4CCOCC4)nc(N4CCOCC4)n3)cc2s1)Nc1ccccc1,0,0,0,-,0,-
CCC(C)(C)n1nnnc1C(c1cc2cc(C)ccc2[nH]c1=O)N1CCCC1 (stereo unspecified),0,0,0,0,22.4,0
Cc1ccc(NC(=O)CN2C(=O)N/C(=C/c3cccn3-c3ccc(C(=O)O)cc3)C2=O)cc1,0,57,56,0,30,0
O=S(=O)(c1ccccc1)N1CCN=C1SCc1ccccc1Cl,0,0,0,0,0,0
Cn1ncc([N+](=O)[O-])c1C(=O)Nc1cccc(Cl)c1,0,0,0,0,0,0
SMILES,mABHD4 FP,LEDGF integ inh,rCAG binder,DAGLB inh,PRMT1 inh,HTRA1 inh
O=C(CN1C(=O)S/C(=C\c2ccc(-c3cc(C(=O)O)ccc3Cl)o2)C1=O)Nc1ccc2c(c1)OCO2,0,18.4,48.9,0,0,0
COc1cc(/C=N/NC(=O)CC2C(=O)NN=C2C)ccc1O (stereo unspecified),0,74,0,0,0,0
COc1cccc(/C=N/NC(=O)CNC(=O)c2ccco2)c1O,0,0,0,0,0,0
CC(C)n1c(SCCCc2ccccc2)nc2c1c(=O)[nH]c(=O)n2C,0,0,0,0,22.2,0
Cc1cnc(NC(=O)CSc2nnc(COc3ccccc3)o2)s1,0,0,0,0,24,0
CCCc1cc2c(=O)c(-c3nc4ccccc4s3)c(COCC(=O)O)oc2cc1O,0,0,55,0,0,0
CCOc1ccccc1-c1c2cc(O)c(=O)cc-2oc2cc(O)c(O)cc12,-,-,-,0,-,85.1
Cc1sc2nc(SCC(=O)NCCO)n(-c3ccccc3)c(=O)c2c1C,0,0,0,0,0,0
Cc1nnc(NC(=O)c2sc3nc(-c4cccs4)cc(C(F)(F)F)c3c2N)s1,0,0,42,0,0,0
O=C(CSc1nnc(-c2ccccc2)o1)c1nnc(-c2ccccc2)o1,0,0,0,0,24,0
Cc1ccc(-c2nc3c(Cl)cc(C(F)(F)F)cn3c2Cc2ccsc2)cc1,0,0,55.1,-,0,-
COC1=CC(=O)c2ccccc2C1=O,-,-,-,0,-,0
CCN(CC)c1ccc(C(=O)NNC(=O)CCl)cc1,0,0,0,0,0,0
CC(OC(=O)c1cc(O)c2ccccc2c1O)C(=O)Nc1ccc(C(N)=O)cc1 (stereo unspecified),0,14.5,0,0,0,0
COC(CNC(=O)C(C)n1nc(C)c2ccccc21)OC (stereo unspecified),0,0,0,0,0,0
COc1ccc(NC(=S)N(CCCN2CCC(C)CC2)Cc2cccs2)cc1,0,0,0,0,0,0
CCC(C)N(C(C)CC)S(=O)(=O)c1ccc2[nH]c(=O)oc2c1 (stereo unspecified),0,0,0,-,0,-
COc1cccc(C(=O)Nc2ccc(Oc3nnc(-c4ccccc4)c4ccccc34)cc2)c1,0,0,0,-,0,-
COc1ccc(-c2[nH]ncc2N=Nc2ccccc2)cc1,0,0,0,0,0,0
C#CCOCCOCCOCCNc1nc(N2CCN(C(=O)[C@H](CCCCN)n3cc([C@@H](N)CC(C)C)nn3)CC2)nc(N2CCN(C(=O)[C@H](CCCCN)n3cc([C@@H](N)CC(C)C)nn3)CC2)n1,-,-,-,0,-,0
Cn1nc([N+](=O)[O-])c(C(C#N)c2ccccn2)c(Cl)c1=O (stereo unspecified),0,0,0,0,0,0
C=CCSc1nnc2c(n1)OC(c1c(C)[nH]n(-c3ccccc3)c1=O)Nc1ccccc1-2 (stereo unspecified),0,0,40.9,0,0,0
N#Cc1c(=O)c2nc(NCc3ccccc3)ncc2n2ccccc12,0,44,0,0,0,0

# Compound activity (PubChem)
